Screening data as filed in PubChem.
MPTP block: mitochondrial permeability transition pore inhibitors, primary screen, biochemical, isolated mouse mitochondria, absorbance; Ca2+ swelling absorbance, 30 min; inhibition, % at 10 µM; 360,000 compounds, 1.4% hits; AID 602449, 2012;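 active = inhibition of 50% or more, scaled per plate between neutral and stimulator controls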;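 also: 0% = DMSO wells given calcium and 100% = 1 mM EGTA wells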
Hep lipid drop: inhibitors of hepatocyte lipid droplet formation, primary screen, imaging, high-throughput imaging, BODIPY stain. 240,000 compounds, 0.4% hits. AID 1656, 2009. inhibition, % at 6.5 µM. AML12 mouse hepatocytes, oleate lipid droplets;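 active = lipid droplet intensity inhibited by at least 50%, with more than 500 cells counted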
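Test system: AML12 hepatocytes (mouse); reagent: oleate loading, 100 µM; dosing: one dose, 6.5 µM compound; incubation: overnight exposure; signal: fluorescence imaging, 20x objective, two fields per well; read-out basis: % inhibition of corrected integrated BODIPY droplet signal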
DTT redox prof: compounds producing H2O2 with reducing agent – biochemical, NIH compound library profiling, artefact control for MLSCN library redox annotation, primary screen; DTT-dependent redox cycling H2O2, phenol red/HRP absorbance; 100% = 100 µM peroxide control, 0% = buffer; activation, % at 10 µM; 200,000 compounds, 0.03% hits;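 active = activation of at least 50% relative to the plate's high and low controls in the primary single-dose screen; inactive = activation below 50%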;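 also: compound incubated with DTT at 0.8 mM final as the reducing agent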
Lmaj promast: Leishmania major promastigote growth inhibition, primary screen; AID 1063, 2008; Leishmania major promastigotes, resazurin fluorescence viability; inhibition, % at 10 µM; 200,000 compounds, 9% hits; in the data active = inhibition above about 50%;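 also: promastigotes grown with compound for 44 hours at 28 °C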
T cruzi repl: inhibitors of intracellular T. cruzi growth, primary screen, luminescence, NIH3T3 host cells; T. cruzi beta-gal in NIH3T3, 90 h; inhibition, % (test concentration not listed); 300,000 compounds, 1.4% hits; AID 1885, 2009;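 active = mean inhibition across valid replicates above about 55%, limit read from the data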;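 also: signal also drops with host cell toxicity which is not excluded here; 0% = plate median of DMSO wells and 100% = zero luminescence signal; higher percent means less beta-gal luminescence so fewer parasites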
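System: NIH/3T3 fibroblasts plus reporter T. cruzi. Medium: DMEM plus 2% FBS. Probe or stimulus: 5000 reporter trypomastigotes per well. Compound: single 50 nL compound addition per well in DMSO. Incubation: co-culture of at least 90 h after 3 h attachment. Detection: GalScreen β-gal luminescence, detergent lysis, 60 min. Evaluation: parasite load inhibition, %.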
Lipid drop inh: hepatocyte lipid droplet accumulation inhibitors, confirmation, imaging, AML12 mouse hepatocytes, single concentration, high-content; shares compounds with Hep lipid drop; BODIPY lipid droplet imaging; droplets induced with 100 µM oleic acid; inhibition, % at 5.2 µM; 870 compounds, 65% hits; AID 463183, 2010;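 active = inhibition of lipid droplet metric at least 50%, with more than 300 cells in each of four replicates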;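 also: plate controls were DMSO with oleic acid for no effect and 5 µM Triacsin-C for full effect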
AML12 cytotox: AML12 hepatocyte cytotoxicity, counter-screen for hepatic lipid droplet formation project, imaging, DAPI nuclear morphology imaging. shares compounds with Hep lipid drop. AML12 mouse hepatocytes; hits give high values; cells fed 100 µM oleate overnight. z-score at 5 µM. 870 compounds, 3% hits. AID 463200, 2010; in the data active = z-score above about 6.3;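 also: compound exposure lasted overnight at 37 °C before fixation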
AML12 tox ATP: AML12 hepatocyte cytotoxicity, confirmation, cytotoxicity control for hepatic lipid droplet formation project, cell-based, single concentration. AML12 mouse hepatocyte viability, ATP luminescence; cells loaded with 100 µM oleic acid. cytotoxicity, % at 50 µM. 530 tested, under 10 active. shares compounds with Hep lipid drop;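 active = cytotoxicity above 50% in each of four replicates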;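 also: compound exposure lasted overnight at 37 °C before the ATP read; 0% = DMSO-treated cells and 100% = wells with no cells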
An asterisk follows results filed as active; u = inconclusive; x = not tested or not shown. Shown is part of a subset that was picked to be rich in hits.

SMILES | MPTP block | Hep lipid drop | DTT redox prof | Lmaj promast | T cruzi repl | Lipid drop inh | AML12 cytotox | AML12 tox ATP
CCOc1ccc(CN(C)C(=O)CNC(=O)Cc2cccc3ccccc23)cc1 | 1.0 | 77.0* | x | x | -3.6 | 101.0* | -0.97 | 10.8
Cc1cccc(N(C)S(=O)(=O)c2ccc3c(c2)C(C)(C)C(=O)N3C)c1 | -0.7 | -12.6 | x | x | -3.9 | x | x | x
COc1cc(NC(=O)c2cccs2)c(OC)cc1NC(=O)CCC(=O)Nc1ccc2ncccc2c1 | -0.4 | 68.3* | -1.0 | 3.0 | 15.5 | 95.4* | 0.972 | 67.8
COc1ccc(N=C2C(=Nc3ccc(OC)cc3)N(c3ccc(OC)cc3)C(=S)N2C(=O)c2ccc(OC)cc2)cc1 | 3.2 | 86.7* | 4.4 | -4.5 | -0.5 | 113.1* | -0.618 | 8.3
CCN1CC2=C(OC(N)=C(C#N)C2c2cccs2)/C(=C/c2cccs2)C1 (stereo unspecified) | 4.6 | -10.5 | -0.6 | 32.6 | 42.3 | x | x | x
CN(C)CCCN(C(=O)c1ccc(S(=O)(=O)N2CCc3ccccc32)cc1)c1nc2ccc(Cl)cc2s1 | 1.2 | -53.8 | x | x | 34.5 | x | x | x
CCOC(=O)c1cccc(-n2c(C)cc(C=O)c2C)c1 | 1.2 | 0.6 | 0.1 | -0.3 | 15.2 | x | x | x
C/C(CC(=O)Nc1cccc2c1CCCC2)=N\NC=O | 2.1 | -12.0 | 0.0 | -5.7 | 11.0 | x | x | x
COc1cc(NC(C)CCCN)c2ncccc2c1 (stereo unspecified) | 4.4 | x | x | x | 33.3 | x | x | x
O=C(CCCOC(=O)c1ccc(O)cc1O)c1ccc(Br)cc1 | 5.6 | x | x | x | x | x | x | x
COc1ccccc1N(C)S(=O)(=O)c1ccc(C)c(C(=O)Nc2nccs2)c1 | -1.0 | x | x | x | 3.2 | x | x | x
CCOC(=O)N1CCC(N2Cc3cccc(C(=O)NCc4ccccc4OC)c3C2=O)CC1 | -0.2 | -12.1 | -0.7 | 6.6 | 23.4 | x | x | x
COc1cc(C2N3CC4(C)CN2CC(C)(C3)C4)ccc1O (stereo unspecified) | 0.3 | 91.5* | 2.7 | -2.8 | -5.9 | 5.0 | -1.55 | x
CCOc1ccc(CCNC(=O)Cn2ncn3nc(-c4ccc(OC)cc4)cc3c2=O)cc1OCC | -2.6 | 85.0* | x | x | -12.2 | 101.2* | 0.454 | 3.8
COc1ccccc1NS(=O)(=O)c1cc(NC(=O)c2cc3ccccc3oc2=O)ccc1C | 1.2 | 58.4* | 0.0 | 0.3 | 17.0 | 52.1 | -0.636 | x
COc1ccc(COC(=O)Oc2ccc(CNC(C)=O)cc2OC)c([N+](=O)[O-])c1 | -0.5 | x | x | x | -0.3 | x | x | x
CCOc1ccc(N(CC(=O)Nc2ccccc2Cl)S(C)(=O)=O)cc1 | 1.2 | 3.9 | x | x | 0.7 | x | x | x
COc1ccccc1NC1=C(N2CCCCC2)C(=O)c2ccccc2C1=O | 1.1 | 68.9* | -0.9 | 99.8* | 62.2* | 39.6 | -0.26 | x
COc1cccc(N=Nc2ccc3ccccc3c2O)c1 | 8.8 | 74.9* | x | x | 2.3 | 70.5 | -0.226 | 60.9*
COC(=O)/C(=C/c1ccc2c(c1)c1ccccc1n2C)NC(=O)c1ccccc1 | -10.1 | 83.4* | 0.5 | 9.5 | 31.2 | 79.8* | 0.527 | -2.6
Cc1cc(C)c(S(=O)(=O)N(C)CC(=O)NCc2ccncc2)c(C)c1 | -1.1 | -12.3 | -0.4 | 10.7 | -8.6 | x | x | x
COc1ccc(C(C(=O)NC(C)(C)C)N(Cc2cccs2)C(=O)CCC(=O)Nc2cc(C)on2)cc1 (stereo unspecified) | -2.7 | 106.6* | -0.1 | 97.0* | 4.5 | 87.8* | -0.525 | 7.5
COCCn1cnc2c(c1=O)c1nc3ccccc3nc1n2/N=C/c1ccc(OC)c(OC)c1 | 1.0 | 52.6* | x | x | 37.9 | 4.6 | 0.688 | x
CC=Cc1cc(OC)c2c(c1)C(C)C(c1ccc(O)c(OC)c1)O2 (stereo unspecified) | 3.2 | x | x | x | x | x | x | x
COCCNC(=O)Cn1c(=O)n(CCCCCC(=O)Nc2ccccc2)c(=O)c2sccc21 | -0.9 | -7.6 | 0.3 | -2.9 | -0.8 | x | x | x
SMILES | MPTP block | Hep lipid drop | DTT redox prof | Lmaj promast | T cruzi repl | Lipid drop inh | AML12 cytotox | AML12 tox ATP
CCC(C)[C@H]1CNC(=S)N1CCc1cccc2ccccc12 (stereo partly specified) | 1.3 | -6.8 | x | x | 0.4 | x | x | x
COc1ccccc1C(=O)NC(=S)Nc1ccccc1N1CCCC1 | 0.9 | 19.6 | x | x | 14.5 | x | x | x
Cn1c2c(c(=O)n(C)c1=O)C(c1ccc(Br)cc1)C(C#N)=C(N)N2 (stereo unspecified) | 0.7 | 6.1 | x | x | 34.9 | x | x | x
CCc1cc(SC#N)cc(C)c1NC(=O)CCl | 1.4 | 68.4* | -0.4 | 40.1 | 14.8 | 58.5 | 4.25 | x
COc1ccc(OC)c(/C=C/C(=O)N(C)CC(=O)Nc2ccc(C)cc2)c1 | -0.5 | 59.0* | -0.1 | 1.9 | -8.1 | 77.3* | 0.19 | 7.6
c1ccc(-c2csc(NC3=NCCCCC3)n2)cc1 | 0.6 | -2.3 | 1.5 | 5.2 | 24.9 | x | x | x
Cc1nnc(SCC(=O)Nc2cc(-c3cc(C)c(C)cc3C)nn2-c2ccccc2)s1 | 5.6 | 78.3* | 0.1 | 97.1* | 27.6 | 88.7* | -0.658 | -6.6
CCC(C(=O)Nc1cccc(C(=O)O)c1C)c1ccccc1 (stereo unspecified) | -2.2 | 9.2 | -0.8 | 4.6 | -12.0 | x | x | x
COc1ccc(CN2C[C@@H](CO)O[C@@H](n3cnc4c(NC5CCC5)ncnc43)C2)cc1 | -1.7 | x | x | x | x | x | x | x
Cc1[nH]c2ccccc2c1/C=N/Nc1nc(Nc2ccc(F)cc2)nc(N2CCOCC2)n1 | 0.8 | 60.9* | 2.0 | 99.1* | x | u | 108* | x
COc1ccc(OCc2nnc(SCC(=O)N3C(C)CCCC3C)o2)cc1 (stereo unspecified) | -0.5 | -49.4 | x | x | 7.4 | x | x | x
CNC(=S)N1C2CCCC1CC(NC(=O)c1ccc(F)cc1)C2 (stereo unspecified) | -0.4 | 12.8 | x | x | -1.2 | x | x | x
CCOc1ccc(CCNC(=O)c2cc3sccc3n2CC)cc1OCC | 0.6 | 91.9* | 0.0 | 3.5 | 22.2 | 108.5* | -0.0532 | 8.4
COc1cccc(CNC(=O)C2CCCN(S(=O)(=O)c3c(C)noc3/C=C/N(C)C)C2)c1 (stereo unspecified) | -1.4 | 73.9* | x | x | 0.2 | 80.5* | -0.472 | 13.5
CCn1c(=O)c2cc(C(=O)NCCC(C)C)sc2c2ccccc21 | 0.3 | 54.0* | x | x | 4.8 | 91.6* | -0.4 | -1.9
CCOc1cc(Br)c(CC(=O)NC2CCCCCC2)cc1OCC | -0.7 | 115.7* | x | x | 9.8 | 107.8* | 0.0162 | 9.2
O=S1(=O)CC(N2CCSCC2)CN1Cc1cn(Cc2cccc(C(F)(F)F)c2)nn1 (stereo unspecified) | 0.7 | x | x | x | x | x | x | x
O=C(Cc1n[nH]c(=O)c2ccccc12)OCC(=O)c1ccc(OC(F)F)cc1OC(F)F | -0.5 | x | x | x | -2.0 | x | x | x
COc1ccc(OC)c(CNC(=O)CCCc2cn(C)c3ccccc23)c1 | 0.8 | 81.7* | 0.2 | 5.6 | 5.1 | 95.5* | 0.285 | x
